In ChEMBL document CHEMBL1147494, “Differentiation of in vitro transcriptional repression and activation profiles of selective glucocorticoid modulators” (Bioorg Med Chem Lett, 2004):

How the values were obtained:
Glucocorticoid receptor [1] = biological target: T1, Glucocorticoid receptor (Homo sapiens, UniProt P04150); assay: Inhibition of transcriptional activation in CV-1 cells expressing glucocorticoid receptor; type: functional, cell-based
T1 sequence (P04150 whole entry): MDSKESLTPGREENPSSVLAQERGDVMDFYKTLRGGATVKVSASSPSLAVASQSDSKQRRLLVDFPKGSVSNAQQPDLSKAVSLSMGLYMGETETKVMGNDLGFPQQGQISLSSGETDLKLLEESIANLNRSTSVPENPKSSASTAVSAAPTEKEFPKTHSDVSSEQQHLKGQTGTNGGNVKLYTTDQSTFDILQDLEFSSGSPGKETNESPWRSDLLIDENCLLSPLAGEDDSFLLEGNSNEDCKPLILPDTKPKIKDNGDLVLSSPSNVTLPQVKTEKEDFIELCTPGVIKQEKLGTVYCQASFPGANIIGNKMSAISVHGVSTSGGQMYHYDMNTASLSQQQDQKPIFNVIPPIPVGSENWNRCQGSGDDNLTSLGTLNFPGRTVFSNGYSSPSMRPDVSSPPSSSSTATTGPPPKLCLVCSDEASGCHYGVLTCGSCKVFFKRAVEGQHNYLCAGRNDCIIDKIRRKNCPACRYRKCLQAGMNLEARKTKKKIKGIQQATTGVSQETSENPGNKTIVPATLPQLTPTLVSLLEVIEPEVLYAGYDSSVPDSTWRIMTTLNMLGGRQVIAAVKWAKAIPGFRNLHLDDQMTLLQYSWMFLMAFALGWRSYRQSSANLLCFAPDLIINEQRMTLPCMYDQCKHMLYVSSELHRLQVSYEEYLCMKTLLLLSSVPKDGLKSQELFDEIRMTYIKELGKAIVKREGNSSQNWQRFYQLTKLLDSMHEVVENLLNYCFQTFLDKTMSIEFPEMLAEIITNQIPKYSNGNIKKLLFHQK

Glucocorticoid receptor [2] = biological target: T1, Glucocorticoid receptor; assay: Inhibition of transcriptional repression in CV-1 cells expressing glucocorticoid receptor; type: functional, cell-based
[3] = biological target: T2, Progesterone receptor (Homo sapiens) (UniProt P06401); assay: In vitro binding affinity against progesterone receptor
T2 sequence (whole entry): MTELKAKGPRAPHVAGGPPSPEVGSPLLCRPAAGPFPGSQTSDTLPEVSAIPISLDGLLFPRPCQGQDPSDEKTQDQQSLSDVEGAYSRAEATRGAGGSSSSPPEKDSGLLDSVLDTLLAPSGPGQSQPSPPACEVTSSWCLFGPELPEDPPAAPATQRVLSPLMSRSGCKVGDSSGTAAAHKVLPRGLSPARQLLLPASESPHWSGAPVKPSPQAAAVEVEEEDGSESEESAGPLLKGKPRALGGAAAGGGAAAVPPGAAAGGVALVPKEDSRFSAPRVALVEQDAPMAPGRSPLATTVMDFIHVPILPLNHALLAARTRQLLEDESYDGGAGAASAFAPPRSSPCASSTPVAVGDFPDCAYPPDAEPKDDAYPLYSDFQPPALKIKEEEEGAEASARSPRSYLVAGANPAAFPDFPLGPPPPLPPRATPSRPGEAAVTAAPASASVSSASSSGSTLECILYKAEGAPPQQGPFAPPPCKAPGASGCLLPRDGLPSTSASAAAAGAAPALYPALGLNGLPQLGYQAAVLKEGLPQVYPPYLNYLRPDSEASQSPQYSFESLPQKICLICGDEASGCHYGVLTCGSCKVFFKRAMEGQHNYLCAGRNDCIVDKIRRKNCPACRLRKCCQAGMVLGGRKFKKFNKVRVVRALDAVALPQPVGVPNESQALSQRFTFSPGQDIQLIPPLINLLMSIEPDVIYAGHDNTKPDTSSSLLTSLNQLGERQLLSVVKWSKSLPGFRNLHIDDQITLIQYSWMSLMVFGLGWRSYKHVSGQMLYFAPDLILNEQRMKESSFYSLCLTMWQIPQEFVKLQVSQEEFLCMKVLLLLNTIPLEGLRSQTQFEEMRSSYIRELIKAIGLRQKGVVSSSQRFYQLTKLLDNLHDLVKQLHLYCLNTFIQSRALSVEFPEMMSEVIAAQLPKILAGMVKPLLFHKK
In short: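 Competition binding assay against progesterone receptor. Replicates vary by value: single experiments in triplicate; two experiments with triplicate determinations (with standard deviation); or at least three separate experiments in triplicate (mean ± SEM).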

[4] = biological target: T2, Progesterone receptor (Homo sapiens); assay: Transcriptional activation in cells expressing progesterone receptor isoform B compared to progesterone; type: functional
Progesterone receptor = biological target: T3, Progesterone receptor (Homo sapiens, UniProt P06401); assay: Inhibition of transcriptional activation in cells expressing progesterone receptor isoform B; type: functional
T3 sequence (P06401 whole entry): T2 sequence (whole entry)

Cell line [5] = assay: Effective concentration of compound for transcriptional activation of TAT in Human cell native protein assay; type: functional, cell-based
Cell line [6] = assay: Efficacy for transcriptional activation of collagenase in Human cell native protein assay expressed as percentage of the maximal response of Dexamethasone; type: functional
Cell line [7] = assay: Efficacy for transcriptional repression of IL-6 in Human cell native protein assay expressed as percentage of the maximal response of Dexamethasone; type: functional
Cell line [8] = assay: Efficacy for transcriptional activation of TAT in Human cell native protein assay expressed as percentage of the maximal response of Dexamethasone; type: functional
Cell line [9] = assay: Effective concentration for transcriptional activation of aromatase in Human cell native protein assay; type: functional, cell-based
Cell line [10] = assay: Efficacy for transcriptional activation of aromatase in Human cell native protein assay expressed as percentage of the maximal response of Dexamethasone; type: functional
Cell line [11] = assay: Effective concentration of compound for transcriptional repression of collagenase in Human cell native protein assay
Cell line [12] = assay: Effective concentration of compound for transcriptional repression of IL-6 in Human cell native protein assay
Cell line [13] = assay: Efficacy for transcriptional repression of osteocalcin in Human cell native protein assay expressed as percentage of the maximal response of Dexamethasone
Cell line [14] = assay: Efficacy for transcriptional […] of PGE-2 in Human cell native protein assay expressed as percentage of the maximal response of Dexamethasone; type: functional
Cell line [15] = assay: Effective concentration of compound for transcriptional repression of PGE-2 in Human cell native protein assay

Compound	IC50 (Glucocorticoid receptor [1])	IC50 (Glucocorticoid receptor [2])	Activity [3]	other results
CC/C=C\CC1Oc2cccc(OC)c2-c2ccc3c(c21)C(C)=CC(C)(C)N3 (stereo unspecified)	89 nM	88 nM	> 5000 nM	
COc1c(O)ccc2c1-c1ccc3c(c1[C@H]([C@@H]1C=C(C)CCC1)O2)C(C)=CC(C)(C)N3			11.4 nM	Efficacy [4]: 260%; IC50 (Progesterone receptor): 7.1 nM
C=CCC1Oc2cccc(OC)c2-c2ccc3c(c21)C(C)=CC(C)(C)N3 (stereo in doubt; (-)4a) [AL-43]	14 nM	6.9 nM		EC50 (Cell line [5]): 40 nM; Efficacy (Cell line [6]): 77%; Efficacy (Cell line [7]): 83%; Efficacy (Cell line [8]): 71%; EC50 (Cell line [9]): 160 nM; Efficacy (Cell line [10]): 82%; EC50 (Cell line [11]): 37 nM; EC50 (Cell line [12]): 30 nM
COc1cccc2c1-c1ccc3c(c1[C@@H]([C@H]1C=C(C)CCC1)O2)C(C)=CC(C)(C)N3	> 5000 nM	440 nM	> 5000 nM	
COc1cccc2c1-c1ccc3c(c1C(C1C=CCCCC1)O2)C(C)=CC(C)(C)N3 (stereo unspecified)			> 5000 nM	
COc1cccc2c1-c1ccc3c(c1[C@@H]([C@@H]1C=C(C)CCC1)O2)C(C)=CC(C)(C)N3	> 5000 nM	> 5000 nM	> 5000 nM	
C=C1CCCCC1C1Oc2cccc(OC)c2-c2ccc3c(c21)C(C)=CC(C)(C)N3 (stereo unspecified)	> 5000 nM	320 nM	> 5000 nM	
C=C(CO)CC1Oc2cccc(OC)c2-c2ccc3c(c21)C(C)=CC(C)(C)N3 (stereo unspecified)	310 nM	141 nM	> 5000 nM	
COc1cccc2c1-c1ccc3c(c1C(C/C=C/CO)O2)C(C)=CC(C)(C)N3 (stereo unspecified)	> 5000 nM	150 nM	> 5000 nM	
COc1cccc2c1-c1ccc3c(c1C(CC=C1CCCC1)O2)C(C)=CC(C)(C)N3 (stereo unspecified)	> 5000 nM	217 nM	> 5000 nM	
COc1cccc2c1-c1ccc3c(c1C(CC=C(C)C)O2)C(C)=CC(C)(C)N3 (stereo unspecified)	> 5000 nM	23 nM	1600 nM	
C=C(Br)CC1Oc2cccc(OC)c2-c2ccc3c(c21)C(C)=CC(C)(C)N3 (stereo unspecified)	240 nM	110 nM	> 5000 nM	
COc1cccc2c1-c1ccc3c(c1[C@H]([C@H]1C=C(C)CCC1)O2)C(C)=CC(C)(C)N3	40 nM	19 nM	710 nM	EC50 (Cell line [5]): 110 nM; Efficacy (Cell line [13]): 38%; Efficacy (Cell line [6]): 89%; Efficacy (Cell line [7]): 82%; Efficacy [4]: 13%; Efficacy (Cell line [8]): 49%; EC50 (Cell line [9]): 640 nM; Efficacy (Cell line [10]): 26%; Efficacy (Cell line [14]): 95%; EC50 (Cell line [11]): 32 nM; EC50 (Cell line [12]): 62 nM; EC50 (Cell line [15]): 35 nM
C=CC(C)C1Oc2cccc(OC)c2-c2ccc3c(c21)C(C)=CC(C)(C)N3 (stereo unspecified)	110 nM	40 nM	> 5000 nM	
COc1cccc2c1-c1ccc3c(c1C(C1C=CCCC1)O2)C(C)=CC(C)(C)N3 (stereo unspecified)	13 nM	21 nM	2400 nM	
C=CC(C)(C)C1Oc2cccc(OC)c2-c2ccc3c(c21)C(C)=CC(C)(C)N3 (stereo unspecified)	> 5000 nM	> 5000 nM	> 5000 nM	
COc1cccc2c1-c1ccc3c(c1C(CC1=CCCCC1)O2)C(C)=CC(C)(C)N3 (stereo unspecified)			> 5000 nM	
COC(=O)/C=C/CC1Oc2cccc(OC)c2-c2ccc3c(c21)C(C)=CC(C)(C)N3 (stereo unspecified)	220 nM	87 nM	> 5000 nM	
C=C(CC1Oc2cccc(OC)c2-c2ccc3c(c21)C(C)=CC(C)(C)N3)C(=O)OC (stereo unspecified)	> 5000 nM	> 5000 nM	> 5000 nM	
COc1cccc2c1-c1ccc3c(c1C(C1C=C(C)CCC1)O2)C(C)=CC(C)(C)N3 (stereo unspecified)	15 nM	7 nM	980 nM	
C/C=C\CC1Oc2cccc(OC)c2-c2ccc3c(c21)C(C)=CC(C)(C)N3 (stereo unspecified)	39 nM	23 nM	1200 nM	
COc1cccc2c1-c1ccc3c(c1C(C1C=CCC1)O2)C(C)=CC(C)(C)N3 (stereo unspecified)			2200 nM	
C=C(COC(C)=O)CC1Oc2cccc(OC)c2-c2ccc3c(c21)C(C)=CC(C)(C)N3 (stereo unspecified)	310 nM	141 nM	> 5000 nM	
COc1cccc2c1-c1ccc3c(c1C(C1/C=C\CCCCC1)O2)C(C)=CC(C)(C)N3 (stereo unspecified)			> 5000 nM	
C=CCC1Oc2cccc(OC)c2-c2ccc3c(c21)C(C)=CC(C)(C)N3 (stereo in doubt; (-)4a)			1300 nM	
COc1cccc2c1-c1ccc3c(c1C(CC=C(F)F)O2)C(C)=CC(C)(C)N3 (stereo unspecified)	76 nM	20 nM	2300 nM	
C=C(C)CC1Oc2cccc(OC)c2-c2ccc3c(c21)C(C)=CC(C)(C)N3 (stereo unspecified)	66 nM	42 nM	> 5000 nM	
C=CCC1Oc2cccc(OC)c2-c2ccc3c(c21)C(C)=CC(C)(C)N3 (stereo in doubt; 4a) [AL-43]	33 nM	13 nM		
C/C=C/CC1Oc2cccc(OC)c2-c2ccc3c(c21)C(C)=CC(C)(C)N3 (stereo unspecified)	150 nM	38 nM	2100 nM	
C=CCC1Oc2cccc(OC)c2-c2ccc3c(c21)C(C)=CC(C)(C)N3 (stereo in doubt; 4a)			1800 nM	
